Results pooled from the literature.
Protocols differ between the studies behind these lines.
Target: Tyrosine-protein kinase Lyn (LYN, Homo sapiens, UniProt P07948)

Cc1c(NC(=O)c2cc(C(N)=O)nc3cc(F)ccc23)c(C(F)(F)F)nn1Cc1ccc(C#N)cc1
remaining binding (cell-free assay, competition with immobilised ligand; 1 µM): 100%

Cc1ccc(C(=O)NCc2ccsc2)cc1C#Cc1cn(C(C)C)c2ncnc(N)c12
activity vs control (enzyme activity, inhibitor; 1 µM): 0%

CCN1CCC2(CC1)NC(=O)c1c(c3ccc(Cl)c(Cl)c3n1C)C2C#N (racemic)
ΔTm (thermal stability, DSF; 10 µM): 0 °C

CCN(CC)CCNC(=O)c1c(C)[nH]c(/C=C2\C(=O)Nc3ccc(F)cc32)c1C
inhibition (enzyme activity, inhibitor; 0.3 µM): 42%

CC(C)c1ccc(NC(=O)c2cccs2)c(-c2nc3ccccc3[nH]c2=O)c1
activity vs control (enzyme activity, inhibitor; 1 µM): 83%

CNC(=O)c1cc2c(Oc3ccc(NC(=O)C4(C(=O)Nc5ccc(F)cc5)CC4)cc3)ccnc2cc1OC
inhibition (enzyme activity, inhibitor, radiometric; 1 µM): 99%

CCOC(=O)c1cc2cc(-c3cc(C(=O)NCc4ccc(C(=O)O)cc4)nn3C)ccc2[nH]1
remaining binding (cell-free assay, competition with immobilised ligand; 0.1 µM): 100%

CS(=O)(=O)CCNCc1ccc(-c2ccc3ncnc(Nc4ccc(OCc5cccc(F)c5)c(Cl)c4)c3c2)o1
remaining signal (cell-free assay; 0.5 µM): 104%

O=C(NS(=O)(=O)c1ccc(NCC2CCOCC2)c([N+](=O)[O-])c1)c1ccc(N2CCN(Cc3ccc(C(F)(F)F)cc3-c3ccc(Cl)cc3)CC2)cc1Oc1cnc2[nH]ccc2c1
remaining binding (cell-free assay, competition with immobilised ligand; 1 µM): 99%

O=C1Nc2ccc(Cl)cc2C1=Cc1cc(Cl)c(O)c(Cl)c1
remaining signal (cell-free assay; 0.5 µM): 81.6%

O=C(Nc1cnn(-c2csc(C(=O)NC3COC3)c2)c1)Nc1c(F)cccc1Cl
remaining activity (enzyme activity, inhibitor; 5 µM): 95.3%

Cn1c2c(Cl)c(Cl)ccc2c2cc[nH]c(=O)c21
ΔTm (thermal stability, DSF; 10 µM): 0 °C

Nc1ncnc2occ(-c3ccc(NC(=O)Nc4cc(C(F)(F)F)ccc4F)cc3)c12
remaining activity (enzyme activity, inhibitor; 20 µM): 1.4%

O=C1NC(=O)c2cc(Nc3ccc(F)cc3)c(Nc3ccc(F)cc3)cc21
remaining signal (cell-free assay, inhibitor; 0.5 µM): 98.7%

O=C(NC[C@@H]1[C@H]2CN(C(=O)OCc3cc(C(F)(F)F)cc(C(F)(F)F)c3)C[C@@H]12)c1ccc2[nH]nnc2c1
remaining binding (cell-free assay, competition with immobilised ligand; 1 µM): 100%

CCC1(CC)NC(=O)c2c(c3ccc(Cl)c(Cl)c3n2C)C1C#N (stereo not drawn)
ΔTm (thermal stability, DSF; 10 µM): -0.3 °C

CC(C)(C)c1nc(-c2cccc(NS(=O)(=O)c3c(F)cccc3F)c2F)c(-c2ccnc(N)n2)s1
remaining activity (enzyme activity, inhibitor, radiometric; 1 µM): 51%

CC1=C(C#N)[C@@H](c2ccc3[nH]nc(C)c3c2)C(C#N)=C(c2ccc(Cl)cc2)N1
remaining binding (cell-free assay, competition with immobilised ligand; 1 µM): 96.8%

CN1CCC2(CC1)NC(=O)c1c(c3ccc(Cl)c(Cl)c3n1C)C2C#N (racemic)
ΔTm (thermal stability, DSF; 10 µM): -0.1 °C

CCCOc1ccc(OC)c(F)c1C(=O)c1ccc(C(=O)N[C@@H]2CNC[C@H]2NC(=O)c2ccc3[nH]ncc3c2)cc1
remaining activity (enzyme activity, inhibitor; 10 µM): 39%

Cc1ccc(Nc2nccc(N(C)c3ccc4c(C)n(C)nc4c3)n2)cc1S(N)(=O)=O
remaining activity (enzyme activity, inhibitor; 0.5 µM): 52.1%

CCN(CC)c1ccc(C2=NNC(=O)CC2C)cc1[N+](=O)[O-] (stereo not drawn)
remaining activity (enzyme activity, inhibitor; 10 µM): 114%

C=CC(=O)Nc1cc(Nc2nccc(Nc3cc(Cl)c(F)cc3C(C)(C)O)n2)c(OC)cc1N1CC[C@@H](N(C)C)C1
inhibition (enzyme activity, inhibitor; 1 µM): 44%

c1nc2c(Nc3ccc4c(c3)OCCO4)nc(Nc3ccc4c(c3)OCCO4)nc2[nH]1
activity vs control (enzyme activity, inhibitor; 10 µM): 32%

Cn1c2c(c3ccc(Cl)c(Cl)c31)C(C#N)C(C)(C)NC2=O (stereo not drawn)
ΔTm (thermal stability, DSF; 10 µM): 0.1 °C

CC(=O)c1c(NS(C)(=O)=O)c2cc(-c3ccc(Cl)cc3)c(-c3ccc(Cl)cc3Cl)nc2n(C)c1=O
remaining binding (cell-free assay, competition with immobilised ligand; 1 µM): 100%

CNC(=O)c1cc(Oc2ccc(NC(=O)Nc3ccc(Cl)c(C(F)(F)F)c3)cc2)ccn1
inhibition (enzyme activity, inhibitor; 0.3 µM): 10%

CC(C)(O)c1cncc(-c2nc3ccc(F)cc3n2C2CC2)c1
remaining binding (cell-free assay, competition with immobilised ligand; 1 µM): 100%

O=C(Nc1cnn(-c2csc(C(=O)NC3COC3)c2)c1)Nc1ccccc1Cl
remaining activity (enzyme activity, inhibitor; 5 µM): 96.8%

CNCc1ccc(-c2cc(-c3nc(-c4ccc(S(=O)(=O)C(C)C)cc4)cnc3N)on2)cc1
inhibition (enzyme activity, inhibitor; 2 µM): 53%

CN(C)S(=O)(=O)c1ccc2c(c1)/C(=C/c1cc3c([nH]1)CCCC3)C(=O)N2
remaining signal (cell-free assay; 0.5 µM): 16.2%

Cn1nc(C(F)(F)F)cc1-c1cnc(N2CCc3cc(S(=O)(=O)Nc4c(F)cc(Cl)cc4F)cc(N4CCCC4=O)c32)nc1
remaining binding (cell-free assay, competition with immobilised ligand; 1 µM): 100%

COc1cc2c(N3CCN(C(=O)Nc4ccc(OC(C)C)cc4)CC3)ncnc2cc1OCCCN1CCCCC1
remaining signal (cell-free assay; 0.5 µM): 95.6%

Cn1c2c(c3ccc(Cl)c(Cl)c31)C(C#N)C1(CCN(C(=O)OC(C)(C)C)CC1)NC2=O (racemic)
ΔTm (thermal stability, DSF; 10 µM): 0 °C

COc1ccc(COc2ccc(Cc3cnc(N)nc3N)cc2OC)cc1
remaining signal (cell-free assay; 0.5 µM): 99.9%

Cn1c2c(c3ccccc31)C(C#N)C(C)(C)NC2=O (stereo not drawn)
ΔTm (thermal stability, DSF; 10 µM): 0 °C
